# Measurements from different studies.
# Compare with care: the assays were run in different laboratories.
# RET V804M: Proto-oncogene tyrosine-protein kinase receptor Ret (RET, Homo sapiens, UniProt P07949, V804M)
# RET: Proto-oncogene tyrosine-protein kinase receptor Ret (RET, Homo sapiens, UniProt P07949)
# RET V804L: Proto-oncogene tyrosine-protein kinase receptor Ret (RET, Homo sapiens, UniProt P07949, V804L)
# RET M918T: Proto-oncogene tyrosine-protein kinase receptor Ret (RET, Homo sapiens, UniProt P07949, M918T)
Structure (SMILES),target,test,conditions,remaining binding [%]
O=C(NCC1CCOCC1)c1n[nH]cc1NC(=O)c1c(F)cccc1F,RET V804M,"binding, competition with immobilised ligand",1 µM,90
CN(C(=O)c1ccccc1)c1cc(N(C)c2ccc3c(c2)CCc2ccc(C(=O)NCCN4CCOCC4)cc2C3=O)ccc1F,RET,"cell-free assay, competition with immobilised ligand",1 µM,95
O=C(c1ccc(Nc2ncc(Cl)c(-c3cc4ccccc4s3)n2)cc1)N1CCC(N2CCCC2)CC1,RET V804L,"binding, competition with immobilised ligand",1 µM,23
CO[C@@H](C)c1c(Nc2ccc([C@@H](N(C)C(=O)C3CCS(=O)(=O)CC3)C(F)(F)F)cc2)cnc2cc(Cl)nn12,RET,"cell-free assay, competition with immobilised ligand",1 µM,91
O=C(c1ccc(Nc2ncc(Cl)c(-c3ccc(Cl)s3)n2)cc1)N1CCC(N2CCCC2)CC1,RET M918T,"binding, competition with immobilised ligand",1 µM,8.4
c1cncc(-c2cccc(Nc3nccc(NC4CCCCC4)n3)c2)c1,RET,"binding, competition with immobilised ligand",10 µM,14
Nc1ncc2c(n1)-c1c([nH]c3ccc(C#CC4CC4)cc13)CCCC2,RET,"binding, competition with immobilised ligand",1 µM,91
F[C@@H]1CCN(c2nccc(-c3cnn4ncccc34)n2)C1,RET,binding,1 µM,92
CN1CCN(c2ccc(Nc3nccc(-c4cccc([N+](=O)[O-])c4)n3)cc2C(F)(F)F)CC1,RET V804M,binding,10 µM,49
CS(=O)(=O)NCC[C@H](NC(=O)c1cncc2c1cnn2-c1ccc(F)cc1)c1ccnc(S(C)(=O)=O)c1,RET,"cell-free assay, competition with immobilised ligand",1 µM,91
c1cnn2ncc(-c3ccnc(N4CCC45COC5)n3)c2c1,RET,binding,1 µM,97
N#Cc1ccccc1CSc1nnc2c(n1)[nH]c1ccccc12,RET,"binding, competition with immobilised ligand",10 µM,89
C[C@@H]1CN(c2ccc3ncc(-c4ccc5[nH]nc(C6CC6)c5c4)n3n2)C[C@H](C)O1,RET,"binding, competition with immobilised ligand",50 nM,88
CC(C)CC(=O)N1CCc2nc(-c3ccc(Br)cc3)nc(N(C)Cc3ccccc3)c2C1,RET,"cell-free assay, competition with immobilised ligand",0.1 µM,68
C[C@@H](c1ccc(-n2cnc3c(N)ncnc32)cc1)N1CCc2nn(C)c(Cc3ccccc3)c2C1=O,RET,"binding, competition with immobilised ligand",0.1 µM,81
C[C@@H]1CCN(c2nccc(-c3cnn4ncccc34)n2)C1,RET,binding,1 µM,70
O=C(c1ccc(Nc2nccc(-c3cc4ccccc4s3)n2)cc1)N1CCC(N2CCCC2)CC1,RET,"binding, competition with immobilised ligand",1 µM,85
CNC(=O)[C@@H]1CC[C@@H](n2c(-c3ccc4cnccc4c3)nc3ccc(C(=O)NCc4cccc(C(N)=O)c4)cc32)C1,RET V804M,"binding, competition with immobilised ligand",1 µM,100
COc1ncc2cc3ccccc3nc2c1C#N,RET M918T,"cell-free assay, competition with immobilised ligand",5 µM,96
O=C(NCCCN1CCOCC1)c1ccc(Nc2nccc(-c3cc4ccccc4s3)n2)cc1,RET,"binding, competition with immobilised ligand",1 µM,55
Cc1cnn2ncc(-c3ccnc(N(C)C)n3)c2c1,RET M918T,binding,1 µM,100
CCCCN(CCCC)C(=O)CN1C[C@@H](c2cc(OC)c3c(c2)OCO3)[C@H](C(=O)O)[C@H]1CC(C)(C)CCC,RET V804L,"cell-free assay, competition with immobilised ligand",1 µM,100
COc1ccnn2ncc(-c3ccnc(N(C)C)n3)c12,RET V804L,binding,1 µM,100
C=CC(=O)N1CCC(C(=O)NCC(=O)N2CCN(c3nc(-c4cnc(N)nc4C(F)F)nc(N4CCOCC4)n3)CC2)CC1,RET M918T,"binding, competition with immobilised ligand",1 µM,97
COc1cnc(Nc2cccc(S(N)(=O)=O)c2)nc1N1CCN(c2ccccc2)C(=O)C1,RET,"binding, competition with immobilised ligand",1 µM,90
O=C(Nc1c[nH]nc1C(=O)NC1CCNCC1)c1cc(F)cc(F)c1,RET,"binding, competition with immobilised ligand",1 µM,100
CC1CCCN1c1nccc(-c2cnn3ncccc23)n1 (centres unmarked),RET M918T,binding,1 µM,89
CCN1CCN(Cc2ccc(C(=O)Nc3ccc(C)c(Oc4ccc5c(c4)CC(=O)N5)c3)cc2C(F)(F)F)CC1,RET V804L,"binding, competition with immobilised ligand",1 µM,99
O=C(NCCCN1CCOCC1)c1ccc(Nc2ncc(Cl)c(-c3ccc(Cl)s3)n2)cc1,RET,"binding, competition with immobilised ligand",1 µM,24
COc1cnc(Nc2cccc(S(N)(=O)=O)c2)nc1N1CCN(c2ccccc2)CC1,RET M918T,"binding, competition with immobilised ligand",1 µM,49
O=C(N1CCS(=O)(=O)CC1)N1C[C@H](c2ccc(OC(F)(F)F)cc2)C[C@H](c2nc(C3CC3)no2)C1,RET M918T,"cell-free assay, competition with immobilised ligand",1 µM,92
N[C@@H]1CCN(c2nccc(-c3cnn4ncccc34)n2)C1,RET,binding,1 µM,100
FC(F)(F)Oc1cccc(-c2cnc3ccc(-c4ccncc4)nn23)c1,RET,"cell-free assay, competition with immobilised ligand",5 µM,86
CN(CCCC(F)(F)F)c1nccc(-c2cnn3ncccc23)n1,RET,binding,1 µM,86
Cc1nc(Cc2cccc(C(F)(F)F)c2)sc1-c1ccc(C(N)=O)nc1,RET V804L,"cell-free assay, competition with immobilised ligand",1 µM,86
CN1CCN(c2ccc(Nc3nccc(-c4ccccc4)n3)cc2C(F)(F)F)CC1,RET M918T,binding,10 µM,27
O=C(Nc1cnc(Oc2ccc(F)cc2)nc1)N1CCc2ncccc2[C@@H]1c1ccc(F)cc1,RET M918T,"cell-free assay, competition with immobilised ligand",1 µM,95
Cc1cnc(Nc2ccc(C(=O)N3CCC(N4CCCC4)CC3)cc2)nc1-c1cc2ccccc2s1,RET,"binding, competition with immobilised ligand",1 µM,12
